pIC50: −log10 of the molar value. Active and inactive are the calls of the source. The rule behind the calls is not given here.
Tests used:
[1] = target: Glyceraldehyde-3-phosphate dehydrogenase (Oryctolagus cuniculus) (UniProt P46406); assay: Induction of rabbit GAPDH tetramer segregation into monomers at 10 uM after 30 mins by SDS-PAGE
How it was run: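 Purified rabbit muscle GAPDH was incubated with compound at 0.4, 2 or 10 µM for 30 min at 4 °C. Samples were then chemically cross-linked, resolved by SDS-PAGE and silver-stained. Tetramer and monomer bands were compared.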

[2] = target: Glyceraldehyde-3-phosphate dehydrogenase (Mus musculus) (UniProt P16858); assay: Inhibition of GAPDH in mouse 3T3-L1 cells assessed as 2-NBD-glucose uptake after 15 mins; assay type: cell-based
How it was run: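 3T3-L1 preadipocytes grown overnight in DMEM with 10% heat-inactivated newborn calf serum, washed and held in PBS 5 min. Compound applied with 2-NBD-glucose ([…]) for 15 min at 37 °C. Cells washed, lysed in 0.1 M potassium phosphate pH 10 with 1% Triton X-100, DMSO added. Fluorescence read at ex 466/em 540 nm.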

[3] = target: Glyceraldehyde-3-phosphate dehydrogenase (Homo sapiens, UniProt P04406); assay: Inhibition of GAPDH
How it was run: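 Purified rabbit muscle GAPDH was tested in vitro for its glycolytic enzymatic activity. The read-out was the half-maximal inhibitory concentration.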

[4] = target: Glyceraldehyde-3-phosphate dehydrogenase (Mus musculus) (UniProt P16858); assay: Inhibition of GAPDH in mouse 3T3L1 lysate assessed as inhibition of conversion of Ptdlns(3, 4, 5)P3 to PIP2 by fluorescent phosphoinositide TLC
How it was run: (§1)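 3T3-L1 preadipocyte lysate (5 µl) in 50 mM ammonium carbonate pH 8.0 with 2 mM DTT. Compound present, reaction started with C6-NBD6-PtdIns(3,4,5)P3 or PtdIns(4,5)P2, run 2 h at 25 °C. Products resolved by TLC on oxalate-treated silica. Hydrolyzed spot quantified as fraction of total fluorescence; s.d. from two independent experiments.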

Caenorhabditis elegans [5] = assay: inhibition of GAPDH in Caenorhabditis elegans e1370 daf-2 mutant assessed as inhibition of dauer formation
How it was run: (§2)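 C. elegans daf-2 (e1370) kept in M9 buffer with 2% E. coli OP50 culture and compound ([…]), 4 d at 25 °C. Young adult-size animals counted in solution.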

[6] = target: Glyceraldehyde-3-phosphate dehydrogenase (Mus musculus) (UniProt P16858); assay: Inhibition of GAPDH in mouse 3T3L1 […] assessed as increase in Ptdlns(4, 5)P2 level by immunofluorescence method
How it was run: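 Whole 3T3-L1 cells given compound in PBS for 1 min, DMSO as control, then fixed in 4% formaldehyde. Stained with antibody to PtdIns(4,5)P2 and imaged by fluorescence microscopy (ex 488/em 510 nm). Intensity normalized to DMSO control; s.d. from 15 images over three independent experiments.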

[7] = target: Glyceraldehyde-3-phosphate dehydrogenase (Oryctolagus cuniculus) (UniProt P46406); assay: Inhibition of rabbit GAPDH glycolytic activity at > 50 uM
3T3-L1 [8] = assay: Inhibition of conversion of Ptdlns(3, 4, 5)P3 to PIP2 in GAPDH depleted mouse 3T3L1 lysate by fluorescent phosphoinositide TLC; assay type: functional
How it was run: (§3)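 3T3-L1 lysate immunodepleted of GAPDH, run in 25 µl ammonium carbonate/DTT buffer pH 8.0 with fluorescent PtdIns(3,4,5)P3 or PtdIns(4,5)P2 substrate. Run with or without exogenous GAPDH ([…]), compound tested in the presence of GAPDH, 2 h at 25 °C. Sampled every 20 min and resolved by TLC. Hydrolyzed/total spot fluorescence; two independent experiments.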

[9] = target: Glyceraldehyde-3-phosphate dehydrogenase (Mus musculus) (UniProt P16858); assay: Inhibition of GAPDH in mouse 3T3L1 lysate assessed as inhibition of conversion of Ptdlns(4, 5)P2 to PIP by fluorescent phosphoinositide TLC; how it was run: as §1
Caenorhabditis elegans [10] = assay: inhibition of GAPDH in Caenorhabditis elegans e1370 daf-2 mutant assessed as inhibition of dauer formation relative to control; how it was run: as §2
[11] = target: Glyceraldehyde-3-phosphate dehydrogenase (Oryctolagus cuniculus, UniProt P46406); assay: Inhibition of rabbit GAPDH glycolytic activity
How it was run: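 Enzyme source was purified GAPDH from rabbit muscle, assayed in vitro for its glycolytic enzymatic activity. IC50 was reported as the half-maximal inhibitory concentration.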

[12] = Activation of PI3K assessed as tyrosine phosphorylation of p85 subunit
3T3-L1 [13] = assay: Inhibition of conversion of Ptdlns(4, 5)P2 to PIP in GAPDH depleted mouse 3T3L1 lysate by fluorescent phosphoinositide TLC; assay type: functional; how it was run: as §3
[14] = target: Glyceraldehyde-3-phosphate dehydrogenase (Mus musculus) (UniProt P16858); assay: Induction of GAPDH tetramer segregation into monomers in mouse 3T3L1 lysate at […] after 3 hrs by immunoprecipitation method

Sequence of Glyceraldehyde-3-phosphate dehydrogenase (Oryctolagus cuniculus) (P46406 whole entry, looked up): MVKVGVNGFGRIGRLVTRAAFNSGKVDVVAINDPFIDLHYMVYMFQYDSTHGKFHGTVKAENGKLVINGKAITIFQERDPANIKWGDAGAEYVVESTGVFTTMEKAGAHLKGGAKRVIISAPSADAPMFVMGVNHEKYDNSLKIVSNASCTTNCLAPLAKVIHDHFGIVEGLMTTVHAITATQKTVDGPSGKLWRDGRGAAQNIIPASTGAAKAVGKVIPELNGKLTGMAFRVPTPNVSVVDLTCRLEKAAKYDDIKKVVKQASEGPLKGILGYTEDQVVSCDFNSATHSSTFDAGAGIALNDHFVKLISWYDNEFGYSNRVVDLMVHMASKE
Sequence of Glyceraldehyde-3-phosphate dehydrogenase (Mus musculus) (P16858 whole entry): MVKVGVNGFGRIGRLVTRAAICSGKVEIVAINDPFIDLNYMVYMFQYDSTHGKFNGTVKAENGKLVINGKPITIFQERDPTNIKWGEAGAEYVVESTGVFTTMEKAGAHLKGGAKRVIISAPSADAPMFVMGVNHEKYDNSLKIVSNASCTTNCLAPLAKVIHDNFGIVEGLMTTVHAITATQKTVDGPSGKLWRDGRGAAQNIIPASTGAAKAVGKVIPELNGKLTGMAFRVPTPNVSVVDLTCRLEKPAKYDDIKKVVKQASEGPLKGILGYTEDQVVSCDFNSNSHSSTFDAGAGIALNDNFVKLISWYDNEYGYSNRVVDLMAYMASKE
Sequence of Glyceraldehyde-3-phosphate dehydrogenase (Oryctolagus cuniculus, UniProt P46406) (P46406 whole entry): as the sequence (P46406 whole entry, looked up) above
Sequence of Glyceraldehyde-3-phosphate dehydrogenase (Homo sapiens, UniProt P04406) (P04406 whole entry): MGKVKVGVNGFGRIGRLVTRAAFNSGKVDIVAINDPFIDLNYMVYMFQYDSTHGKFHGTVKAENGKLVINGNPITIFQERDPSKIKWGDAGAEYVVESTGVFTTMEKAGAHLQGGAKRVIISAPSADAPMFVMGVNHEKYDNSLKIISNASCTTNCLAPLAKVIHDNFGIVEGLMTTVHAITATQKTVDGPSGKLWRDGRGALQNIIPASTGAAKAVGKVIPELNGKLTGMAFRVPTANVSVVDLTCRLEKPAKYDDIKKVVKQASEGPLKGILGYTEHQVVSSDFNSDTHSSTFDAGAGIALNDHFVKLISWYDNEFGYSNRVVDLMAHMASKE

SMILES	Activity [1]	inhibition [2]	pIC50 [3]	inhibition [4]	inhibition (Caenorhabditis elegans [5])	inhibition [6]	inhibition [7]	inhibition (3T3-L1 [8])	inhibition [9]	inhibition (Caenorhabditis elegans [10])	pIC50 [11]	Activity [12]	inhibition (3T3-L1 [13])	Activity [14]
NCCc1cc(O)c(O)cc1O [OXIDOPAMINE]	inactive	inactive	5.10	–	–	–	–	–	–	–	–	–	–	–
CCCCNc1nc(NCCOCCOCCNC(=O)c2ccccc2)nc(NCc2ccccn2)n1	inactive	inactive	–	inactive	inactive	inactive	inactive	inactive	–	–	–	–	–	–
O=C(NCCOCCOCCNc1nc(NCCc2ccc(O)c(O)c2)nc(Nc2ccccc2)n1)c1ccccc1	Active	Dose-dependent effect	–	Active	–	Active	–	Active	Active	18%	4.82	inactive	inactive	Active
C#CCN(C)[C@H](C)Cc1ccccc1	inactive	–	–	–	–	–	–	–	–	–	–	–	–	–

Source: ChEMBL document CHEMBL1221194, “Forward chemical genetic approach identifies new role for GAPDH in insulin signaling” (Nat Chem Biol, 2007)
